Data on 35 compounds can be found in ChEMBL document CHEMBL2157923, “1,3-Azoles from ortho-naphthoquinones: synthesis of aryl substituted imidazoles and oxazoles and their potent activity against Mycobacterium tuberculosis” (Bioorg Med Chem, 2012).

The subject of test [1] is Mycobacterium tuberculosis. Put plainly: Antimycobacterial activity against pan-susceptible Mycobacterium tuberculosis H37Rv ATCC 27294 after 7 days by resazurin microtitre assay. In kind it is functional. In a few lines: (§1)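 REMA MIC. Strains kept on Ogawa-Kudoh medium 14 days at 37 °C. Suspension vortexed and adjusted to McFarland tube 1 (3.2 × 10^6 cfu/mL), then diluted 1:20 in Middlebrook 7H9 with 10% OADC and glycerol. Compounds tested from 100 ug/mL down to 0.19 ug/mL. Incubated 7 days at 37 °C, resazurin added, 2 more days at 37 °C; colour change read.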
(In general: Resazurin is reduced to fluorescent resorufin, in cell work by metabolically active cells.)

Test [2] has as its system PBMC. The test is described as follows: Cytotoxicity against human PBMC after 72 hrs by alamar blue assay. In kind it is cell-based. In a few lines: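 Alamar Blue assay on human PBMC. Compounds at 0.048 to 25 µg/mL in DMSO (0.1%) added after 24 h and exposed 72 h. Resazurin added 24 h before the end. Absorbance read at 570 and 595 nm, medium blank subtracted, and % reduced computed with correction factor R0. Effect expressed as percentage of control.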

Test [3] has as its system Mycobacterium tuberculosis. Put plainly: Antimycobacterial activity against pan-susceptible Mycobacterium tuberculosis H37Rv. In kind it is functional. In a few lines:
as §1

Structures are written as SMILES. In brackets after ≈: the same amount, converted by molar mass. Activity calls are given as the source filed them. The calls are words filed in the database; no cut-off is given here.

The term MIC denotes the least concentration at which growth counts as inhibited. The term IC50 denotes the concentration that inhibits the measured activity by half. High values mean a need for much substance, low ones inhibition by little substance.

`CC1(C)CCc2c(c3ccccc3c3nc(-c4ccc(C(F)(F)F)cc4)[nH]c23)O1`: the MIC result in test [1] was “inactive”.
Compound `CC1(C)CCc2c(c3ccccc3c3nc(-c4ccc(F)cc4)[nH]c23)O1` had an IC50 in test [2] of more than 25 µg/mL. The same compound returned an MIC in test [1] (H37Rv ATCC 27294, 168 h) of 72.2 µM (≈ 25 µg/mL).
The compound `CC1Cc2c(c3ccccc3c3nc(-c4ccc([N+](=O)[O-])cc4)oc23)O1` (stereo not drawn) showed an MIC in test [1] (H37Rv ATCC 27294, 168 h) of more than 289 µM.
`CC1(C)CCc2c(c3ccccc3c3nc(-c4cc5ccccc5cn4)[nH]c23)O1` registered a half-maximal inhibitory concentration (IC50) in test [2] of more than 25 µg/mL. Further, in test [1] (H37Rv ATCC 27294, 168 h), it took 16.4 µM (≈ 6.22 µg/mL) to inhibit growth (MIC).
`CC1CC2=C(O1)c1ccccc1C(=O)C2=O` (stereo not drawn): 14.5 µM (≈ 3.11 µg/mL) was the least that counted as inhibitory in test [1] (H37Rv ATCC 27294, 168 h) (MIC).
For `CC1(C)CCc2c(c3ccccc3c3nc(-c4ccc(Br)cc4)[nH]c23)O1`, the half-inhibitory concentration (IC50) in test [2] is more than 25 µg/mL. In test [1], the MIC entry was “inactive”.
The compound `CC1(C)CCc2c(c3ccccc3c3nc(-c4ccc(C#N)cc4)oc23)O1` came in with a minimal inhibitory concentration (MIC) in test [1] (H37Rv ATCC 27294, 168 h) of 17.6 µM (≈ 6.24 µg/mL).
As for `Cc1ccc(-c2nc3c(o2)c2c(c4ccccc43)OC(C)(C)C2)cc1`, in test [1] (H37Rv ATCC 27294, 168 h), the MIC is more than 304 µM.
Still for that read-out and setting: in the case of `CC1(C)Cc2c(c3ccccc3c3nc(-c4ccc([N+](=O)[O-])cc4)oc23)O1` it was more than 278 µM; in that of `COc1ccccc1-c1nc2c([nH]1)c1c(c3ccccc32)OC(C)(C)CC1`, 17.4 µM (≈ 6.24 µg/mL).
In turn, `CC1(C)CCc2c(c3ccccc3c3nc(-c4ccccc4[N+](=O)[O-])[nH]c23)O1` displayed an IC50 in test [2] of more than 25 µg/mL. Besides, it took 268 µM (≈ 100 µg/mL) to inhibit growth in test [1] (H37Rv ATCC 27294, 168 h) (MIC).
In turn, `CC1(C)CCc2c(c3ccccc3c3nc(-c4ccccc4C#N)oc23)O1` displayed an MIC in test [1] (H37Rv ATCC 27294, 168 h) of 35.2 µM (≈ 12.5 µg/mL).
As to `CC1(C)CCc2c(c3ccccc3c3nc(-c4cccc(C#N)c4)[nH]c23)O1`, in test [2], the half-inhibitory concentration (IC50) was more than 25 µg/mL. Besides, the MIC result in test [1] was “inactive”.
Regarding `C=CCC1=C(O)C(=O)c2ccccc2C1=O`, it took 467 µM (≈ 100 µg/mL) to inhibit growth in test [1] (H37Rv ATCC 27294, 168 h) (MIC).
Still for that read-out and setting: with `CC1(C)CCc2c(c3ccccc3c3nc(-c4ccc([N+](=O)[O-])cc4)[nH]c23)O1` the figure was 268 µM (≈ 100 µg/mL); with `CC1(C)CCc2c(c3ccccc3c3nc(-c4ccccn4)[nH]c23)O1`, 75.9 µM (≈ 25 µg/mL).
The same measure, in the same setting: in the case of `CC1(C)CCc2c(c3ccccc3c3nc(-c4cccc(C(F)(F)F)c4)[nH]c23)O1` it was 4 µM (≈ 1.59 µg/mL); in that of `CC1(C)CCc2c(c3ccccc3c3nc(-c4cccc(C#N)c4)oc23)O1`, 35.2 µM (≈ 12.5 µg/mL); in that of `Cc1ccc(-c2nc3c([nH]2)c2c(c4ccccc43)OC(C)(C)C2)cc1`, more than 304 µM.
In the case of `CC1(C)CCc2c(c3ccccc3c3nc(-c4ccccc4Br)[nH]c23)O1`, in test [2], the 50% inhibitory concentration (IC50) is more than 25 µg/mL. The minimum inhibitory concentration (MIC) in test [1] (H37Rv ATCC 27294, 168 h) was determined as 7.6 µM (≈ 3.1 µg/mL).
`CO[C@H]1/C=C/O[C@@]2(C)Oc3c(C)c(O)c4c(O)c(c(/C=N/N5CCN(C)CC5)c(O)c4c3C2=O)NC(=O)/C(C)=C\C=C\[C@H](C)[C@H](O)[C@@H](C)[C@@H](O)[C@@H](C)[C@H](OC(C)=O)[C@@H]1C` [RIFAMPIN] gave an MIC in test [1] (H37Rv ATCC 27294, 168 h) not above 0.1 µM.
In test [2], `CC1(C)CCc2c(c3ccccc3c3nc(-c4ccccc4)[nH]c23)O1` had a concentration for half-maximal inhibition (IC50) of more than 25 µg/mL. In addition, the MIC in test [1] (H37Rv ATCC 27294, 168 h) is more than 304 µM.
Take `CC1(C)CCc2c(c3ccccc3c3nc(-c4ccc(C#N)cc4)[nH]c23)O1`: the IC50 in test [2] is more than 25 µg/mL. In addition, the MIC result in test [1] was “inactive”.
In test [2], `CC1(C)CCc2c(c3ccccc3c3nc(-c4cccc(Br)c4)[nH]c23)O1` returned a 50% inhibitory concentration (IC50) of more than 25 µg/mL. This compound displayed an MIC in test [1] (H37Rv ATCC 27294, 168 h) of 15.3 µM (≈ 6.23 µg/mL).
As for `CC1(C)CCc2c(c3ccccc3c3nc(-c4cccnc4)[nH]c23)O1`, the MIC entry in test [1] was “inactive”.
Regarding `CC1(C)CCc2c(c3ccccc3c3nc(-c4cccc(F)c4)[nH]c23)O1`, in test [2], the IC50 is more than 25 µg/mL. The compound further displayed an MIC in test [1] (H37Rv ATCC 27294, 168 h) of 9 µM (≈ 3.12 µg/mL).
In the case of `Cc1ccccc1-c1nc2c([nH]1)c1c(c3ccccc32)OC(C)(C)CC1`, in test [1] (H37Rv ATCC 27294, 168 h), inhibition of growth (MIC) required 9 µM (≈ 3.08 µg/mL).
Turning to `CC1(C)CCc2c(c3ccccc3c3nc(-c4ccc(Cl)cc4)[nH]c23)O1`, in test [2], the IC50 was more than 25 µg/mL. For the same compound, in test [1] (H37Rv ATCC 27294, 168 h), the minimum inhibitory concentration (MIC) turned out to be 34.4 µM (≈ 12.5 µg/mL).
Take `CC1(C)Cc2c(c3ccccc3c3nc(-c4ccccc4)[nH]c23)O1`: the IC50 in test [2] is more than 25 µg/mL. Also, in test [1] (H37Rv ATCC 27294, 168 h), the minimum inhibitory concentration (MIC) is more than 318 µM.
`C=CCC1Cc2c(c3ccccc3c3nc4ccccc4nc23)OC1(C)C` (stereo not drawn) returned a minimum inhibitory concentration (MIC) in test [3] of 0.78 µg/mL (≈ 2.2 µM).
For `CC1(C)CCc2c(c3ccccc3c3nc(-c4cnc5ccccc5c4)[nH]c23)O1`, the MIC result in test [1] was “inactive”.
Regarding `NNC(=O)c1ccncc1` [ISONIAZID], in test [1] (H37Rv ATCC 27294, 168 h), the MIC is not above 0.4 µM.
On the same count and under the same terms, with `CC1(C)CCc2c(c3ccccc3c3nc(-c4ccccc4C(F)(F)F)[nH]c23)O1` the figure was 4 µM (≈ 1.59 µg/mL).
In test [3], `CC(C)CCc1c2[nH]c3ccccc3nc-2c2c(c1=O)CCCC2` registered a minimum inhibitory concentration (MIC) not above 3 µg/mL.
In the case of `CC1(C)CCc2c(c3ccccc3c3nc(-c4cccc([N+](=O)[O-])c4)[nH]c23)O1`, the 50% inhibitory concentration (IC50) in test [2] was more than 25 µg/mL. The MIC entry in test [1] is “inactive”.
